Assay [1] in a line: Inhibition of platelet aggregation induced by AA (100 uM). In kind it is functional. The procedure, abridged:
(§1)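 Platelets were preincubated with test compound at 37 °C for 1 min. Values are mean ± SE from three to six separations. Aspirin served as positive control.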

Assay [2] is described as follows: Inhibition of platelet aggregation induced by Collagen (10 uM). In kind it is functional. Conditions: in the assay text read “10 ug/mL” for “10 uM”. The procedure, abridged: as §1
Assay [3] is described as follows: Inhibition of platelet aggregation induced by PAF (2 ng/mL). In kind it is functional. The procedure, abridged: as §1
Assay [4] in a line: Inhibition of platelet aggregation induced by thrombin (0.1 unit/ml). In kind it is functional. In short, it runs like this:
as §1

The target in assay [5] is T1, cGMP-specific 3',5'-cyclic phosphodiesterase (Homo sapiens, UniProt O76074). The experiment in a line: (§2) Inhibition of PDE5 from platelets. The procedure, abridged:
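PDE activity fraction incubated with [3H]cGMP as substrate and a range of test-compound concentrations at 37 °C for 10 min. IBMX served as positive control.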

Assay [6] deals with T2, Soluble guanylate cyclase (Homo sapiens) (UniProt Q02153+O75343+P33402+Q02108). The experiment in a line: […] was determined in the presence of [alpha-32P]GTP at a concentration of 82 uM. In kind it is protein-complex assay. The procedure, abridged:
(§3)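 Soluble guanylate cyclase source was the supernatant fraction of platelet homogenate. It was incubated with [α-32P]GTP and 82 μM test compound at 37 °C for 10 min. Activity was expressed as pmol cGMP/min/mg protein.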

Assay [7] is described as follows: inhibition of platelet aggregation induced by PAF (2 ng/mL). In kind it is functional. In short, it runs like this:
as §1

For assay [8], the target named is T2, Soluble guanylate cyclase (Homo sapiens). Description: sGC activation was determined in the presence of [alpha-32P]GTP at a concentration of 82 uM. In kind it is protein-complex assay. The procedure, abridged:
as §3

Assay [9] concerns the target T1, cGMP-specific 3',5'-cyclic phosphodiesterase. The description is as §2. The procedure, abridged:
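PDE activity fraction incubated with [3H]cGMP as substrate and a range of test-compound concentrations at 37 °C for 10 min. […] IBMX served as positive control.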
The source holds these as a separate data set.

The nature of assay [10]: Inhibition of platelet aggregation induced by Collagen (10 ug/mL).

What is called IC50 is the concentration that inhibits the measured activity by half. A lower IC50 goes with inhibition by little substance. As for `CCOC(=O)c1ccc(-c2nn(Cc3ccccc3)c3ccccc23)cc1`, the 50% inhibitory concentration (IC50) in assay [1] worked out at 184 µM; in assay [2] it was 212 µM; in assay [3], 164 µM; in assay [4], 29.3 µM.

On to `COC(=O)c1ccc(-c2nn(Cc3ccccc3)c3cc(OC)ccc23)o1`, for which the IC50 is 92.3 µM in assay [1], 157 µM in assay [2], greater than 270 µM in assay [3] and greater than 270 µM in [4].

Turning to `Cc1ccc(-c2nn(Cc3ccccc3)c3ccccc23)o1`, the half-inhibitory concentration (IC50) was 22.3 µM in assay [5]; 47.3 µM in assay [1]; 27.5 µM in [2]; 39.4 µM in assay [4]; 39.6 µM in assay [7]. Besides, the Activity (pM of cGMP (min)-1 (mg of protein)-1) in [6] stood at 30.9.

For the compound `CCN(CC)Cc1ccc(-c2nn(Cc3ccccc3)c3ccccc23)o1`, the IC50 in [5] amounted to 63 µM; in [1] it was 55.7 µM; in assay [2], 50.4 µM; in [3] it was 55.9 µM; in assay [4], 102 µM. In [8], the Activity (pM of cGMP (min)-1 (mg of protein)-1) was determined as 17.9.

`CC(=O)Oc1ccccc1C(=O)O` [ASPIRIN]: the IC50 in assay [1] was 20 µM; in [2], greater than 270 µM; in [3], greater than 270 µM; in [4], greater than 270 µM.

`COC(=O)c1ccc(-c2nn(Cc3ccccc3)c3ccccc23)o1`: the IC50 in assay [1] was 81.1 µM; in assay [2], 162 µM; in [3], greater than 270 µM; in [4], greater than 270 µM.

For the compound `COCc1ccc(-c2nn(Cc3ccccc3)c3cc4c(cc23)OCO4)o1`, the IC50 in assay [1] is 102 µM; in [2], 113 µM; in [4] it was greater than 270 µM; in assay [7], 196 µM.

As for `OCc1ccc(-c2nn(Cc3ccccc3)c3cc(F)ccc23)o1`, the IC50 in assay [5] is 14 µM; in assay [1], 21.7 µM; in assay [2], 25.2 µM; in [3], 53.4 µM; in assay [4], 217 µM. The Activity (pM of cGMP (min)-1 (mg of protein)-1) in [8] was determined as 37.2.

`COCc1ccc(-c2nn(Cc3ccccc3)c3cc(OC)ccc23)o1`: the IC50 in assay [1] was 108 µM; in assay [2], 115 µM; in [4] it was 256 µM; in assay [7], 177 µM.

`OCc1ccc(-c2[nH]nc3ccccc23)o1`: the IC50 in assay [1] is 101 µM; in assay [2], greater than 270 µM; in assay [4], greater than 270 µM; in assay [7], greater than 270 µM.

For the compound `O=C(O)c1ccc(-c2nn(Cc3ccccc3)c3ccccc23)o1`, the half-inhibitory concentration (IC50) in [1] was 83.7 µM; in [2], 75.5 µM; in assay [3], greater than 270 µM; in assay [4] it was greater than 270 µM.

Regarding `Cc1ccc2c(-c3ccc(CO)o3)nn(Cc3ccccc3)c2c1`, the IC50 in [5] stood at 8.4 µM; in [1], 49.4 µM; in [2], 45.9 µM; in assay [3], 72 µM; in [4] it was 147 µM. Also, the Activity (pM of cGMP (min)-1 (mg of protein)-1) in [8] is 35.1.

For the compound `O=C(O)c1ccc(-c2nn(-c3ccccc3)c3ccccc23)o1`, the IC50 in assay [1], in assay [2], in assay [4] and in assay [7] was greater than 270 µM throughout.

For the compound `CCOC(=O)c1cccc(-c2nn(Cc3ccccc3)c3ccccc23)c1`, the half-maximal inhibitory concentration (IC50) in assay [1] was 125 µM; in [2], 144 µM; in [4] it was greater than 270 µM; in assay [7], greater than 270 µM.

With `COCc1ccc(-c2nn(Cc3ccccc3)c3ccccc23)o1`, the 50% inhibitory concentration (IC50) in assay [5] worked out at 13.8 µM; in assay [1], 8.2 µM; in assay [2] it was 6.6 µM; in assay [3], 25.5 µM; in assay [4], 143 µM. Besides, the Activity (pM of cGMP (min)-1 (mg of protein)-1) in [8] came to 32.

In the case of `COc1ccc2c(-c3ccc(CO)o3)nn(Cc3ccccc3)c2c1`, the Activity (pM of cGMP (min)-1 (mg of protein)-1) in assay [8] came to 39.9. Further, the half-maximal inhibitory concentration (IC50) in assay [1] stood at 49.7 µM; in assay [2], 46.7 µM; in [3], 89.2 µM; in [4], 168 µM.

`CC(C)Cn1c(=O)n(C)c(=O)c2[nH]cnc21` [ISOBUTYLMETHYLXANTHINE] returned an IC50 in assay [9] of 63 µM.

With `COCc1ccc(-c2nn(Cc3ccccc3)c3cc(F)ccc23)o1`, the IC50 in [5] worked out at 3.9 µM; in assay [1] it was 45.9 µM; in assay [2] it was 64.1 µM; in assay [3], 109 µM; in assay [4], 116 µM. For the same compound, in assay [8], the Activity (pM of cGMP (min)-1 (mg of protein)-1) was 41.8.

`COC(=O)c1ccc(-c2nn(Cc3ccccc3)c3cc4c(cc23)OCO4)o1`: the IC50 in [1] worked out at 136 µM; in assay [2], 168 µM; in assay [4] it was 260 µM; in assay [7], 254 µM.

In the case of `OCc1cccc(-c2nn(Cc3ccccc3)c3ccccc23)c1`, the IC50 in [1] was 51.3 µM; in assay [2], 98.1 µM; in assay [3], 174 µM; in assay [4], greater than 270 µM.

Regarding `OCc1ccc(-c2nn(-c3ccccc3)c3ccccc23)o1`, the half-maximal inhibitory concentration (IC50) turned out to be 36.3 µM in [5]; 17.9 µM in assay [1]; 13.7 µM in assay [2]; 145 µM in [3]; 158 µM in assay [4]. The Activity (pM of cGMP (min)-1 (mg of protein)-1) in assay [8] stood at 27.8.

For the compound `COC(=O)c1ccc(-c2nn(Cc3ccccc3)c3cc(C)ccc23)o1`, the IC50 in assay [1] was 64.2 µM; in assay [2], 78.3 µM; in assay [3], greater than 270 µM; in assay [4], greater than 270 µM.

For `COC(=O)c1ccc(-c2nn(Cc3ccccc3)c3cc(F)ccc23)o1`, the IC50 in assay [1] is 94 µM; in [3], 149 µM; in assay [4], greater than 270 µM; in assay [10], 101 µM.

`COC(=O)c1ccc(-c2nn(-c3ccccc3)c3ccccc23)o1`: the IC50 in assay [1] was 10.6 µM; in [2], 18.2 µM; in assay [3] it was greater than 270 µM; in assay [4], greater than 270 µM.

In the case of `OCc1ccc(-c2nn(Cc3ccccc3)c3ccccc23)cc1`, the IC50 in assay [1] came to 101 µM; in assay [2], 123 µM; in assay [4], 193 µM; in assay [7], 143 µM.

Turning to `OCc1ccc(-c2nn(Cc3ccccc3)c3cc4c(cc23)OCO4)o1`, the IC50 turned out to be 96.6 µM in [1], 164 µM in assay [3], 239 µM in [4] and 105 µM in assay [10].

`O=C(O)c1ccc(-c2nn(Cc3ccccc3)c3cc4c(cc23)OCO4)o1`: the IC50 in [1] was 148 µM; in [2], 150 µM; in assay [4] it was greater than 270 µM; in assay [7] it was greater than 270 µM.

Regarding `OCc1ccc(-c2nn(Cc3ccccc3)c3ccccc23)o1`, the 50% inhibitory concentration (IC50) in [5] came to 31.9 µM; in assay [1] it was 54.3 µM; in assay [2], 53.8 µM; in assay [3], 87.3 µM; in [4], 173 µM. Besides, in assay [8], the Activity (pM of cGMP (min)-1 (mg of protein)-1) was determined as 44.6.

With `COCc1ccc(-c2nn(Cc3ccccc3)c3cc(C)ccc23)o1`, the Activity (pM of cGMP (min)-1 (mg of protein)-1) in assay [8] was determined as 22.1. The IC50 in assay [1] was determined as 32.4 µM; in assay [2], 59.3 µM; in assay [3] it was 76.3 µM; in [4], 126 µM.

`O=C(O)c1ccc(-c2nn(Cc3ccccc3)c3cc(F)ccc23)o1`: the IC50 in [1] is 119 µM; in assay [2], 180 µM; in assay [4], greater than 270 µM; in assay [7] it was greater than 270 µM.

In the case of `O=C(O)c1cccc(-c2nn(Cc3ccccc3)c3ccccc23)c1`, the IC50 in [1] was 156 µM; in assay [2], 148 µM; in assay [4], greater than 270 µM; in assay [7], 235 µM.

As to `O=C(O)c1ccc(-c2nn(Cc3ccccc3)c3ccccc23)cc1`, the concentration for half-maximal inhibition (IC50) in assay [1] was 130 µM; in assay [2] it was 156 µM; in [4], greater than 270 µM; in assay [7], 179 µM.

Regarding `Cc1ccc2c(-c3ccc(C(=O)O)o3)nn(Cc3ccccc3)c2c1`, the IC50 in assay [1] was 150 µM; in [2], 182 µM; in [4], greater than 270 µM; in [7], greater than 270 µM.

For the compound `COc1ccc2c(-c3ccc(C(=O)O)o3)nn(Cc3ccccc3)c2c1`, the half-maximal inhibitory concentration (IC50) in assay [1] was 150 µM; in assay [2], 140 µM; in assay [4], greater than 270 µM; in assay [7] it was greater than 270 µM.

For the origin of these results see ChEMBL document CHEMBL1134782, “Synthesis of 1-benzyl-3-(5'-hydroxymethyl-2'-furyl)indazole analogues as novel antiplatelet agents” (J Med Chem, 2001).
